Laboratory results: PubChem BioAssay
Records with an inconclusive call do not appear. Activity calls are given as the source filed them.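 The calls were made as follows, unless noted: active = cell viability at or below a set limit in both duplicate runs, the limit being the all-compound median minus 4 SD (cut at about 23% in these data, passing the limit was not always enough); inconclusive = no clear call, values can overlap the other calls; inactive = the rest.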

Experiments:
[1] = S. cerevisiae growth inhibition in permissive medium (OD615), pilot counter-assay for S. cerevisiae lifespan shortening project, permissive growth control (AID 705;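 active = growth inhibition above 25% in both replicates, a cutoff set 3 SD above the mean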); conditions: OD615, 24 h, at 10 µM, hits give high values
Method in brief: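 System: engineered DeaD yeast; Medium: permissive raffinose/galactose medium; Compound dosing: 10 µM single dose, 0.25% DMSO; Incubation: 4 h cell pre-growth, 24 h exposure at 30 °C; Technique: OD at 615 nm; Evaluation: growth inhibition from lowered OD615 after 24 h.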

[2] = S. cerevisiae growth inhibition in restrictive medium, OD615, pilot screen, restrictive growth control, yeast lifespan reduction project (AID 706;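 active = growth inhibition above a set limit, 3 SD over mean compound inhibition, in both replicates, cut at about 43% in these data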;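 also: modified DeaD lifespan yeast strain shifted to restrictive glucose medium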); conditions: OD615, 48 h, at 10 µM, hits give high values
Method in brief: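 Material: modified S. cerevisiae; buffer or medium: CSMM-D glucose medium; doses: one concentration, 10 µM final, 0.25% DMSO; incubation: 48 h compound exposure at 30 °C; detection: optical density at 615 nm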

[3] = doxorubicin toxicity protection in MRP-1 cells – H69AR cells, CellTiter-Glo, duplicate, MRP-1 activator project, pilot screen (AID 807;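 active = viability increase at or above a cutoff of the median across tested compounds plus 3 SD, cut at about 8.5% in these data, passing the limit was not always enough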;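 also: compound pretreatment 18-22 h then 72 h combined with doxorubicin; 0% = doxorubicin alone and 100% = vehicle without doxorubicin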); conditions: H69AR viability with doxorubicin, CellTiter-Glo luminescence; at 10 µM; hits give high values
[4] = viability of HCT116 without oncogenic beta-catenin – human colon tumor cells, pilot screen (AID 823); conditions: HCT116 beta-catenin knockout viability, CellTiter-Glo, 60 h; at 10 µM; hits give low values;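 also: 0% = wells killed by 20 µM Hyamine and 100% = untreated DMSO cell wells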
[5] = viability of PTEN-null HCT116 cells – cell-based, HCT116 clonal line, CellTiter-Glo, pilot screen (AID 824;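 active = viability at or below 27.92% in each of two runs, the all-compound median minus 4 SD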;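 also: 0% = 20 µM Hyamine control and 100% = vehicle cell control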); conditions: HCT116 PTEN-deleted viability, 60 h, at 10 µM, hits give low values
[6] = RAM pathway blockade in budding yeast – dse1pr::URA3 reporter, 5-FOA selection, pilot screen (AID 869;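 active = inhibition over a set limit, the all-compound mean plus 3 SD, in both replicate runs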;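 also: 0% = DMSO wells with no growth and 100% = 10 µM 1-NA-PP1 with full growth; RAM network block rescues cells from 5-FOA so hits raise OD615 growth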); conditions: S. cerevisiae dse1pr::URA3 5-FOA growth, OD615, 2 d; at 10 µM; hits give high values; strain carries analog-sensitive mutant Cbk1 kinase
[7] = RAM signaling pathway blockade in yeast – S. cerevisiae, Pdr1DBD-CYC8 efflux-inhibited sensitized strain, primary screen (AID 1298;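 active = RAM network inhibition above 8.4% in each of two replicates, 3 SD over the compound average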;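 also: 0% = DMSO untreated cells without growth and 100% = 10 µM 1-NA-PP1 full growth; higher means more yeast growth rescued from 5-FOA killing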); conditions: S. cerevisiae cbk1-as DSE1-URA3 strain, 5-FOA growth OD615, 2 d; at 50 µM; hits give high values

Cc1cccc(C(=O)N2CCN(Cc3ccc4c(c3)OCO4)CC2)c1
inactive: growth inhibition [1] -10.7% | growth inhibition [2] -4.2% | viability increase [3] -1.3% | viability [4] 111% | viability [5] 95.7% | inhibition [6] -0.065% | RAM network inhibition [7] 4.6%

Cc1cc(NC(=O)c2cc3n(n2)C(C(F)(F)F)CC(c2ccco2)N3)no1 (configuration not stated)
inactive: growth inhibition [1] 5.72% | growth inhibition [2] 5.53% | viability increase [3] -0.69% | viability [4] 98.8% | viability [5] 94.6% | inhibition [6] 0.475% | RAM network inhibition [7] 1.13%

O=C(Nc1sc2c(c1C(=O)NCC1CCCO1)CCCC2)c1cccs1 (configuration not stated)
inactive: growth inhibition [1] -11.2% | growth inhibition [2] 5.31% | viability increase [3] -3.45% | viability [4] 85.9% | viability [5] 86.6% | inhibition [6] 1% | RAM network inhibition [7] 4.75%

CCc1cc(=O)oc2cc(OCC(=O)N(CC)CC)c(Cl)cc12
inactive: growth inhibition [1] 6.47% | growth inhibition [2] -5.33% | viability increase [3] 1.34% | viability [4] 109% | viability [5] 104% | inhibition [6] -0.545% | RAM network inhibition [7] 3.66%

CC(C)N(Cc1nc(-c2ccccc2)no1)C(=O)c1ccc(Cl)cc1
inactive: growth inhibition [1] -9.85% | growth inhibition [2] -12% | viability increase [3] 2.12% | viability [4] 80.7% | viability [5] 76.2% | inhibition [6] 3.25% | RAM network inhibition [7] 6.42%

COC(=O)C1=C(C)N(C)C(C)=C(C(=O)OC)C1c1cccc(Br)c1
inactive: growth inhibition [1] -16.7% | growth inhibition [2] 0.915% | viability increase [3] 0.06% | viability [4] 72% | viability [5] 67.4% | inhibition [6] 0.57% | RAM network inhibition [7] 9.03%

COc1cccc(C2CC(c3ccccc3OC)n3nc(N)nc3N2)c1 (configuration not stated)
inactive: growth inhibition [1] -0.495% | growth inhibition [2] 6.87% | viability increase [3] -1.09% | viability [4] 98.1% | viability [5] 95.2% | inhibition [6] 1.06% | RAM network inhibition [7] 1.98%

COCC(C)NC(=O)c1ccc(N(C)C)cc1 (configuration not stated)
inactive: growth inhibition [1] 2.19% | growth inhibition [2] 8.57% | viability increase [3] 2.2% | viability [4] 104% | viability [5] 94.5% | inhibition [6] 2.1% | RAM network inhibition [7] 0.51%

CCC(Sc1nncn1C)C(=O)Nc1nnc(-c2ccc(Cl)cc2)s1 (configuration not stated)
inactive: growth inhibition [1] 5.38% | growth inhibition [2] 32.9% | viability increase [3] -2.63% | viability [4] 94.1% | viability [5] 93.5% | inhibition [6] 0.955% | RAM network inhibition [7] 4.37%

Cn1c(C(=O)NCCN2CCc3ccccc3C2)cc2c(=O)n(C)c3ccccc3c21
inactive: growth inhibition [1] -2.54% | growth inhibition [2] 4.4% | viability increase [3] -4.36% | viability [4] 70.4% | viability [5] 72.5% | inhibition [6] 2.96% | RAM network inhibition [7] 1.02%

CCCn1c(CNC(=O)c2cccs2)nc2ccccc21
inactive: growth inhibition [1] -9.53% | growth inhibition [2] -7.64% | viability increase [3] -1.28% | viability [4] 101% | viability [5] 103% | inhibition [6] 2.32% | RAM network inhibition [7] 2.11%

CC1(C)Cc2ccccc2-c2nc(NCCO)n(-c3ccccc3)c(=O)c21
inactive: growth inhibition [1] -7.5% | growth inhibition [2] -15.2% | viability increase [3] -2.92% | viability [4] 84.8% | viability [5] 83% | inhibition [6] -0.14% | RAM network inhibition [7] 3.93%

O=C1C2CCCN2C(c2ccccc2)N1c1ccc(F)cc1 (configuration not stated)
inactive: growth inhibition [1] -1.42% | growth inhibition [2] 3.23% | viability increase [3] -2.06% | viability [4] 96.9% | viability [5] 89.3% | inhibition [6] 2.05% | RAM network inhibition [7] 2.34%

CCOC(=O)N1CCN(C(=O)c2ccccc2NC(=O)COc2ccccc2C)CC1
inactive: growth inhibition [1] -9.27% | growth inhibition [2] 3.48% | viability increase [3] -1.77% | viability [4] 86.3% | viability [5] 82.2% | inhibition [6] 1.29% | RAM network inhibition [7] 5.67%

O=C(Nc1c(C(=O)N2CCCCC2)cnn1-c1ccccc1)c1ccco1
inactive: growth inhibition [1] -2.23% | growth inhibition [2] -5.33% | viability increase [3] -0.92% | viability [4] 95.2% | viability [5] 95.5% | inhibition [6] 1.14% | RAM network inhibition [7] 0.25%

CCC(=O)NCc1nc2ccccc2n1Cc1ccccc1F
inactive: growth inhibition [1] -7.37% | growth inhibition [2] -27% | viability increase [3] -0.04% | viability [4] 99.1% | viability [5] 99.2% | inhibition [6] 0.885% | RAM network inhibition [7] 2.45%

O=C(Cn1cc2c(n1)CCCC2)N1CCOCC1
inactive: growth inhibition [1] -13.2% | growth inhibition [2] -4.99% | viability increase [3] -0.03% | viability [4] 99.4% | viability [5] 108% | inhibition [6] 0.095% | RAM network inhibition [7] 6.94%

COCCNC(=O)c1cc2c(-c3ccc(Cl)cc3)nn(C)c2s1
inactive: growth inhibition [1] 3.03% | growth inhibition [2] 8.65% | viability increase [3] -6% | viability [4] 64.6% | viability [5] 71% | inhibition [6] 0.32% | RAM network inhibition [7] 10.4%

C=CCN(C(=O)CN1CCOCC1)c1nc(C)c(-c2ccccc2)s1
inactive: growth inhibition [1] -16.4% | growth inhibition [2] -12.9% | viability increase [3] -3.35% | viability [4] 91.9% | viability [5] 87.4% | inhibition [6] -0.245% | RAM network inhibition [7] 0.88%

CCCCCOC(=O)Cn1c(=O)oc2ccccc21
inactive: growth inhibition [1] -7.12% | growth inhibition [2] 4.42% | viability increase [3] -1.13% | viability [4] 90.3% | viability [5] 97.8% | inhibition [6] 0.385% | RAM network inhibition [7] 4.28%

CCN1CCCC(NC(=O)c2scc3c2CCCC3)C1 (configuration not stated)
inactive: growth inhibition [1] -8.03% | growth inhibition [2] -5.2% | viability increase [3] -2.12% | viability [4] 96.5% | viability [5] 95.1% | inhibition [6] 0.625% | RAM network inhibition [7] -0.09%

COc1ccc(NC(=O)c2ccc3c(c2)n(C)c(=O)n3C)cc1
inactive: growth inhibition [1] -9.67% | growth inhibition [2] -7.33% | viability increase [3] -5.39% | viability [4] 55.7% | viability [5] 55.7% | inhibition [6] 1.06% | RAM network inhibition [7] 4.75%

CCOC(=O)N1CCN(c2c(N3CCc4ccccc43)c(=O)c2=O)CC1
inactive: growth inhibition [1] -9.63% | growth inhibition [2] 14.6% | viability increase [3] -1.52% | viability [4] 105% | viability [5] 100% | inhibition [6] 2.05% | RAM network inhibition [7] -0.74%

CCN(CC)S(=O)(=O)c1cccc(-c2nnc(SCc3nnc(-c4cccs4)o3)n2N)c1
inactive: growth inhibition [1] 5.53% | viability increase [3] 0.28% | viability [4] 86.5% | viability [5] 92.5% | inhibition [6] 1.85% | RAM network inhibition [7] 3.12%
active: growth inhibition [2] 46.4%

Cc1csc(NC(=O)C(CC(C)C)NS(=O)(=O)c2ccc3c(c2)oc(=O)n3C)n1 (configuration not stated)
inactive: growth inhibition [1] 2.94% | growth inhibition [2] -3.39% | viability increase [3] -0.77% | viability [4] 103% | viability [5] 106% | inhibition [6] 1.33% | RAM network inhibition [7] 2.74%

Cc1ccc2c(c1)N(CCCC(=O)NCc1ccc3c(c1)OCO3)C(=O)CO2
inactive: growth inhibition [1] -5.25% | growth inhibition [2] -25.1% | viability increase [3] -6.26% | viability [4] 95.4% | viability [5] 83.9% | inhibition [6] 0.43% | RAM network inhibition [7] 1.64%

Cc1cc(NC(=O)CSCCc2ccncc2)no1
inactive: growth inhibition [1] -9.54% | growth inhibition [2] -5.15% | viability increase [3] -0.06% | viability [4] 99.7% | viability [5] 105% | inhibition [6] 0.675% | RAM network inhibition [7] 1.27%

CCOC1OC2C(CO)OC(n3cnc4c(N)ncnc43)C2O1 (configuration not stated)
inactive: growth inhibition [1] 6.12% | growth inhibition [2] 10.6% | viability increase [3] 0.13% | viability [4] 95.1% | viability [5] 96.6% | inhibition [6] 1.5% | RAM network inhibition [7] 1.28%

CCC/C(O)=C1\C(=O)CC(C)(C)CC1=NCCO
inactive: growth inhibition [1] 1.41% | growth inhibition [2] 11.1% | viability increase [3] -0.35% | viability [4] 91.9% | viability [5] 98.6% | inhibition [6] 2.65% | RAM network inhibition [7] 3.31%

COC(=O)c1nc2cc(C)ccn2c1F
inactive: growth inhibition [1] 0.67% | growth inhibition [2] 0.595% | viability increase [3] -1.42% | viability [4] 105% | viability [5] 94.3% | inhibition [6] 2.7% | RAM network inhibition [7] 0.79%

CCCCOc1cccc(C2(C(=O)O)CCCC2)c1
inactive: growth inhibition [1] -6.28% | growth inhibition [2] 4.47% | viability increase [3] -1.49% | viability [4] 99% | viability [5] 94.5% | inhibition [6] 1.21% | RAM network inhibition [7] 4.01%

CC(C)C(=O)Nc1nnc(-c2ccccc2)o1
inactive: growth inhibition [1] -5.24% | growth inhibition [2] -0.51% | viability increase [3] -2.2% | viability [4] 102% | viability [5] 101% | inhibition [6] 0.64% | RAM network inhibition [7] -0.68%

CCn1c(=NC(=O)CSC(C)=O)sc2cc(OC)ccc21
inactive: growth inhibition [1] -22.8% | growth inhibition [2] 7.25% | viability increase [3] -5.19% | viability [4] 64.1% | viability [5] 77.2% | inhibition [6] 1.25% | RAM network inhibition [7] 2.46%

CCOC(=O)CN1CC23C=CC(O2)C(C(=O)N2CCN(c4ccc(F)cc4)CC2)C3C1=O (configuration not stated)
inactive: growth inhibition [1] 7.71% | growth inhibition [2] 5.64% | viability increase [3] -2.12% | viability [4] 86.7% | viability [5] 93.2% | inhibition [6] 1.45% | RAM network inhibition [7] -0.56%

COC(=O)c1c(C(=O)OC)c2n(c1C)Cc1ccccc1C2
inactive: growth inhibition [1] -4.47% | growth inhibition [2] -1.14% | viability increase [3] -1.39% | viability [4] 86.6% | viability [5] 90.2% | inhibition [6] 1.85% | RAM network inhibition [7] 1.43%

O=C1Nc2ccccc2C(O)(C(=O)NCc2ccco2)N1c1ccccc1 (configuration not stated)
inactive: growth inhibition [1] -5.44% | growth inhibition [2] 1.25% | viability increase [3] -1.5% | viability [4] 108% | viability [5] 98.7% | inhibition [6] 0.96% | RAM network inhibition [7] 1.15%
